ChEMBL document CHEMBL3112535, “Undesired versus designed enzymatic cleavage of linkers for liver targeting” (Bioorg Med Chem Lett, 2014)

Experiments:
Cocaine esterase [1] = target: T1, Cocaine esterase (Homo sapiens, UniProt O00748); assay: Metabolic stability of the compound in human intestinal microsomes assessed as carboxylesterase-2-mediated hydrolysis by measuring intrinsic clearance at 1 uM in absence of NADPH; assay type: ADME, Intestine
T1 sequence (O00748 whole entry): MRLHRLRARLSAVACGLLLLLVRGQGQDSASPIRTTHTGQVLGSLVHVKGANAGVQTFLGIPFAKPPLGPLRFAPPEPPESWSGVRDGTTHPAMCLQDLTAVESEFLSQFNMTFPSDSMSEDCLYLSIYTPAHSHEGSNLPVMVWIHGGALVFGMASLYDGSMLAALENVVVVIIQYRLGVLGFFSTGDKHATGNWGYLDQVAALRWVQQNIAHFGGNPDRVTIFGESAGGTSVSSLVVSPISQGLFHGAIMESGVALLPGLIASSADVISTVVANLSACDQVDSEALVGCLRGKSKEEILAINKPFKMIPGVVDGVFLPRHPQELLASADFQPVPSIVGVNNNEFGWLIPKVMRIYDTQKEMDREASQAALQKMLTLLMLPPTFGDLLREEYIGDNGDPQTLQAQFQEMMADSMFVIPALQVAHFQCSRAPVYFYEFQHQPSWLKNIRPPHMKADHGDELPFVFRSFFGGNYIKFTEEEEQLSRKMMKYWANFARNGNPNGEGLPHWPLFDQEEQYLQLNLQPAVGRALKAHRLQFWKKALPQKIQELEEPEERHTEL
Outline: (§1)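 Pooled mixed-gender human liver (N = 50) or intestinal (N = 6) microsomes at 0.5 or 0.76 mg/mL final, in 100 mM potassium phosphate pH 7.4, prewarmed 5 min at 37 °C. Substrate 1 µM, n = 2, final DMSO 0.025% and acetonitrile 0.98%. Aliquots taken over 0–60 min into acetonitrile with terfenadine internal standard. Parent loss by LC–MS/MS. CLint = 0.693·(mL incubation)/(t1/2·protein concentration).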

carboxylesterase-1 = target: T2, carboxylesterase-1 (Homo sapiens, UniProt P23141); assay: (§2) Metabolic stability of the compound in human liver microsomes assessed as carboxylesterase-1-mediated hydrolysis by measuring half life in absence of NADPH; assay type: ADME; conditions: liver microsomes; outline: as §1
T2 sequence (P23141 whole entry): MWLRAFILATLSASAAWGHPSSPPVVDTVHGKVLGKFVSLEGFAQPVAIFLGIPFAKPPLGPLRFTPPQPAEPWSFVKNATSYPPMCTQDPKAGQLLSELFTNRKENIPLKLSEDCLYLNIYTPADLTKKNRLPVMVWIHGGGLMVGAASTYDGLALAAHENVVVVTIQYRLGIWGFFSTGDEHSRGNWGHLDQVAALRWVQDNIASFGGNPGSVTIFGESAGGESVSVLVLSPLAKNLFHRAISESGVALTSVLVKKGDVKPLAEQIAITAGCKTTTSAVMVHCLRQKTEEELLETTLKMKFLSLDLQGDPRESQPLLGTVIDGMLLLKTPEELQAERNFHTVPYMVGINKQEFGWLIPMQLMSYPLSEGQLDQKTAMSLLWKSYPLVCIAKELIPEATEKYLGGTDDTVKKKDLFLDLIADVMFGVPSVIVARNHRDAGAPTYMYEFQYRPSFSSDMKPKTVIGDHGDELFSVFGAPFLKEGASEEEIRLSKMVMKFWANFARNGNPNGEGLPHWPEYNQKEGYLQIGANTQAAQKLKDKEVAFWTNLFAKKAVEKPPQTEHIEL

carboxylesterase-2 = target: T3, carboxylesterase-2 (Homo sapiens, UniProt O00748); assay: (§3) Metabolic stability of the compound in human intestinal microsomes assessed as carboxylesterase-2-mediated hydrolysis by measuring half life in absence of NADPH; assay type: ADME, Intestine; conditions: intestinal microsomes; outline: as §1
T3 sequence (O00748 whole entry): T1 sequence (O00748 whole entry)

Liver carboxylesterase 1 [2] = target: T4, Liver carboxylesterase 1 (Homo sapiens, UniProt P23141); assay: Metabolic stability of the compound in human liver microsomes assessed as carboxylesterase-1-mediated hydrolysis by measuring intrinsic clearance at 1 uM in absence of NADPH; assay type: ADME; outline: as §1
T4 sequence (P23141 whole entry): T2 sequence (P23141 whole entry)

Liver carboxylesterase 1 [3] = target: T4, Liver carboxylesterase 1; assay: as §2; assay type: ADME; conditions: microsomes; outline: as §1
Cocaine esterase [4] = target: T1, Cocaine esterase; assay: as §3; assay type: ADME, Intestine; conditions: microsomes; outline: as §1
Cocaine esterase [5] = target: T1, Cocaine esterase; assay: Metabolic stability of the compound assessed as recombinant carboxylesterase-2 (unknown origin)-mediated hydrolysis after 60 mins; assay type: ADME; conditions: 1 h
Outline: (§4)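 Metabolite identification. Substrate at 10 µM final (DMSO stock diluted in acetonitrile) incubated 1 h at 37 °C, pH 7.4, n = 1, with one of: recombinant CE-1 bactosomes, recombinant CE-2 bactosomes, control E. coli cytosol, or human liver or intestinal microsomes. Quench in acetonitrile, centrifuge, dry supernatant under nitrogen, reconstitute in mobile phase. Metabolite formation read by LC–MS/MS.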

Liver carboxylesterase 1 [6] = target: T4, Liver carboxylesterase 1; assay: Metabolic stability of the compound assessed as recombinant carboxylesterase-1 (unknown origin)-mediated hydrolysis after 60 mins; assay type: ADME; conditions: 1 h; outline: as §4

SMILES	CL (Cocaine esterase [1])	half-life (carboxylesterase-1)	half-life (carboxylesterase-2)	CLint (Liver carboxylesterase 1 [2])	t1/2 (Liver carboxylesterase 1 [3])	t1/2 (Cocaine esterase [4])	Stability (Cocaine esterase [5])	Stability (Liver carboxylesterase 1 [6])
COC(=O)NCCCC(CC(C)C)C(=O)Oc1ccc(Oc2ccc(CN(Cc3ccccc3)c3cccc(NS(C)(=O)=O)c3C)cc2)cc1 (centres undefined)	220 µL/min/mg	17 min	6.3 min	82 µL/min/mg	–	–	–	–
COC(=O)NCCCC(C)C(=O)Oc1ccc(Oc2ccc(CN(Cc3ccccc3)c3cccc(NS(C)(=O)=O)c3C)cc2)cc1 (centres undefined)	2600 µL/min/mg	–	–	1000 µL/min/mg	1.3 min	0.53 min	–	–
COC(=O)NCCCC(C)(C)C(=O)Oc1ccc(Oc2ccc(CN(Cc3ccccc3)c3cccc(NS(C)(=O)=O)c3C)cc2)cc1	1000 µL/min/mg	–	–	240 µL/min/mg	5.7 min	1.4 min	–	–
C#CCC(CCCNC(=O)OC)C(=O)Oc1ccc(Oc2ccc(CN(Cc3ccccc3)c3cccc(NS(C)(=O)=O)c3C)cc2)cc1 (centres undefined)	1700 µL/min/mg	–	–	550 µL/min/mg	2.5 min	0.84 min	–	–

The remaining lines, values ahead:

CL (Cocaine esterase [1])	half-life (carboxylesterase-1)	half-life (carboxylesterase-2)	CLint (Liver carboxylesterase 1 [2])	t1/2 (Liver carboxylesterase 1 [3])	t1/2 (Cocaine esterase [4])	Stability (Cocaine esterase [5])	Stability (Liver carboxylesterase 1 [6])	SMILES
240 µL/min/mg	–	–	170 µL/min/mg	5.3 min	3.8 min	Unstable	Stable	COC(=O)NCCCC(Cc1cn(Cc2ccccc2)nn1)C(=O)OCCOc1ccc(Oc2ccc(CN(Cc3ccccc3)c3cccc(NS(C)(=O)=O)c3C)cc2)cc1 (centres undefined)
43 µL/min/mg	–	–	19 µL/min/mg	73 min	32 min	Unstable	Stable	COC(=O)NCCCC(C)(Cc1ccccc1)C(=O)Oc1ccc(Oc2ccc(CN(Cc3ccccc3)c3cccc(NS(C)(=O)=O)c3C)cc2)cc1 (centres undefined)
140 µL/min/mg	–	–	73 µL/min/mg	19 min	9.9 min	–	–	COC(=O)NCCCC(Cc1ccccc1)C(=O)Oc1ccc(Oc2ccc(CN(Cc3ccccc3)c3cccc(NS(C)(=O)=O)c3C)cc2)cc1 (centres undefined)
1900 µL/min/mg	–	–	770 µL/min/mg	1.8 min	0.73 min	Unstable	Stable	C#CCC(CCCNC(=O)OC)C(=O)OCCOc1ccc(Oc2ccc(CN(Cc3ccccc3)c3cccc(NS(C)(=O)=O)c3C)cc2)cc1 (centres undefined)
480 µL/min/mg	–	–	140 µL/min/mg	6.7 min	1.9 min	Unstable	Stable	COC(=O)NCCCC(Cc1cn(Cc2ccccc2)nn1)C(=O)Oc1ccc(Oc2ccc(CN(Cc3ccccc3)c3cccc(NS(C)(=O)=O)c3C)cc2)cc1 (centres undefined)
